Source: ChEMBL document CHEMBL2439952, “Synthesis and anti-Trypanosoma cruzi activity of naphthoquinone-containing triazoles: electrochemical studies on the effects of the quinoidal moiety” (Bioorg Med Chem, 2013)

Columns and labels:
Trypanosoma cruzi [1] = experiment: Antitrypanosomal activity against trypomastigote form of Trypanosoma cruzi Y assessed as parasite growth inhibition after 24 hrs by Neubauer cell counting method; assay type: functional, organism-based
[2] = Selectivity index, ratio of LC50 for mouse HMC to IC50 for trypomastigote form of Trypanosoma cruzi Y
In short: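 Ratio of 24 h LC50 to 24 h IC50. The LC50 came from PrestoBlue on primary mouse embryo heart muscle cells. The IC50 came from Y strain bloodstream trypomastigotes taken at peak parasitaemia from infected albino mice, isolated by differential centrifugation, and held at 10^7 cells/mL in DME with 10% mouse blood. DMSO was at most 0.5%.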

[3] = Cytotoxicity against mouse HMC after 24 hrs by PrestoBlue staining-based assay; conditions: mouse HMC cells, read-out: LC50
In short: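 Primary heart muscle cells from 18-day-old mouse embryo hearts, dissociated with trypsin and collagenase in PBS pH 7.2. Seeded at 6x10^4 cells/well in RPMI-1640 (pH 7.2), 10% FBS, 2 mM glutamine, 24 h, 37°C. Treated 24 h at 37°C in phenol-red-free supplemented medium. PrestoBlue 5 h, read at 570 and 600 nm. LC50 = concentration damaging 50% of cells versus untreated.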

Trypanosoma cruzi [4] = experiment: Potency index, ratio of benznidazole IC50 to compound IC50 for trypomastigote form of Trypanosoma cruzi Y; assay type: functional

Structure (SMILES)	IC50 (Trypanosoma cruzi [1])	other results
CC1(C)CC(n2cc(C3CCCCC3)nn2)C2=C(O1)C(=O)c1ccccc1C2=O (stereo not given)	> 2000 µM	–
CCC(C)(O)c1cn(C2CC(C)(C)OC3=C2C(=O)c2ccccc2C3=O)nn1 (stereo not given)	> 500 µM	–
O=C1C(Br)=C(NCc2cn(CCCN3C(=O)c4ccccc4C3=O)nn2)C(=O)c2ccccc21	> 4000 µM	–
O=C1C(Cl)=C(NCc2cn(CCCN3C(=O)c4ccccc4C3=O)nn2)C(=O)c2ccccc21	> 4000 µM	–
CCC(C)(O)c1cn(C2C3=C(OC2(C)C)C(=O)c2ccccc2C3=O)nn1 (stereo not given)	> 4000 µM	–
O=C1C=C(NCc2cn(CCCCN3C(=O)c4ccccc4C3=O)nn2)C(=O)c2ccccc21	> 4000 µM	–
CC1(C)Oc2c(c3nc4ccccc4nc3c3ccccc23)C1n1cc(-c2ccccc2)nn1 (stereo not given)	> 1500 µM	–
CC1(C)OC2=C(C(=O)C(=O)c3ccccc32)C1n1cc(CNC2=C(Cl)C(=O)c3ccccc3C2=O)nn1 (stereo not given)	8.2 µM	Ratio LC50/IC50 [2]: 34.3; CC50 at 24 h [3]: 282 µM; Ratio IC50 (Trypanosoma cruzi [4]): 12
O=C1C(Br)=C(NCc2cn(-c3cccc([N+](=O)[O-])c3)nn2)C(=O)c2ccccc21	> 4000 µM	–
O=C1C(Cl)=C(NCc2cn(CN3C(=O)c4ccccc4C3=O)nn2)C(=O)c2ccccc21	> 4000 µM	–
CC1(C)OC2=C(C(=O)c3ccccc3C2=O)C1n1cc(C2CCCCC2)nn1 (stereo not given)	> 1500 µM	–
CCCCCCc1cn(C2C3=C(OC2(C)C)C(=O)c2ccccc2C3=O)nn1 (stereo not given)	> 2000 µM	–
O=C1C=C(NCc2cn(CCN3C(=O)c4ccccc4C3=O)nn2)C(=O)c2ccccc21	> 4000 µM	–
CC1(C)OC2=C(C(=O)C(=O)c3ccccc32)C1n1cc(-c2ccccc2)nn1 (stereo not given)	17.3 µM	–
O=C1C(Cl)=C(NCc2cn(CCN3C(=O)c4ccccc4C3=O)nn2)C(=O)c2ccccc21	> 4000 µM	–
CC1(C)OC2=C(C(=O)/C(=N\O)c3ccccc32)C1n1cc(-c2ccccc2)nn1 (stereo not given)	> 3200 µM	–
CC1(C)CC(N=[N+]=[N-])C2=C(O1)C(=O)c1ccccc1C2=O (stereo not given)	318 µM	–
O=C1C=C(NCc2cn(CN3C(=O)c4ccccc4C3=O)nn2)C(=O)c2ccccc21	> 4000 µM	–
CC1(C)OC2=C(C(=O)c3ccccc3C2=O)C1n1cc(-c2ccccc2)nn1 (stereo not given)	> 4000 µM	–
CC1(C)OC2=C(C(=O)C(=O)c3ccccc32)C1n1cc(CNC2=CC(=O)c3ccccc3C2=O)nn1 (stereo not given)	80.8 µM	Ratio LC50/IC50 [2]: < 1.5; CC50 at 24 h [3]: < 125 µM
O=C1C(Br)=C(NCc2cn(CN3C(=O)c4ccccc4C3=O)nn2)C(=O)c2ccccc21	> 4000 µM	–
CC1(C)Oc2c(c3nccnc3c3ccccc23)C1n1cc(-c2ccccc2)nn1 (stereo not given)	> 4000 µM	–
O=C1C(Br)=C(NCc2cn(CCN3C(=O)c4ccccc4C3=O)nn2)C(=O)c2ccccc21	> 4000 µM	–
CC1(C)OC2=C(C(=O)C(=O)c3ccccc32)C1n1cc(CNC2=C(Br)C(=O)c3ccccc3C2=O)nn1 (stereo not given)	6.8 µM	Ratio LC50/IC50 [2]: 9.3; CC50 at 24 h [3]: 63.1 µM; Ratio IC50 (Trypanosoma cruzi [4]): 15
O=C1C=C(NCc2cn(CCCN3C(=O)c4ccccc4C3=O)nn2)C(=O)c2ccccc21	> 4000 µM	–
O=C1C=C(NCc2cn(-c3cccc([N+](=O)[O-])c3)nn2)C(=O)c2ccccc21	> 4000 µM	–
CCCCCc1cn(C2CC(C)(C)OC3=C2C(=O)c2ccccc2C3=O)nn1 (stereo not given)	> 4000 µM	–
